A short description of data set [1]: Binding affinity to Influenza A virus nucleoprotein by surface plasmon resonance analysis.
Data set [2] deals with PA/PB1 (Influenza A virus (A/Puerto Rico/8/1934(H1N1)), UniProt P03431+P03433). The data set can be described thus: Binding affinity to biotin labelled Influenza A virus polymerase acidic protein (1 to 27 residues) by surface plasmon resonance analysis. Type of data set: protein assay. Put shortly: (§1)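 Biotinylated PA(1-27) was captured on the chip at about 1500 RU, with a scrambled peptide on the same chip at similar RU. NP (12–2500 nM), alone or as NP-DNA complex, was injected with or without compound up to 50 µM. Running buffer was 20 mM Tris-HCl pH 7.4, 300 mM NaCl, 0.005% P20, at 25 °C and 30 µl/min. Regeneration used guanidinium chloride then 10 mM NaOH.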

Data set [3] in a line: (§2) Inhibition of Influenza A virus nucleoprotein/polymerase acidic protein (1 to 27 residues) complex formation in presence of DNA by surface plasmon resonance analysis. Put shortly: as §1
The subject of data set [4] is Influenza A virus. The description is as §2. Summed up: as §1
For data set [5], the system named is Influenza A virus. The data set can be described thus: Antiviral activity against Influenza A virus (A/WSN/1933(H1N1)) infected in MDCK cells at MOI of 10^-3 assessed as decrease in viral load after 48 hrs by crystal violet staining-based plaque assay. Type of data set: functional, organism-based. Summed up:
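Serum-starved MDCK cells, 0.32 x 10^6 per well, were infected with A/WSN/33 at MOI 10^-3 (multi-cycle). Compound (0.1–500 µM) or vehicle was added immediately after adsorption. After 48 h, titres in clarified supernatant were read by plaque assay with crystal violet. Runs were in triplicate, repeated at least twice, and IC50 came from a dose-response fit.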

Data set [6] deals with Influenza A virus. The data set can be described thus: Antiviral activity against Influenza A virus (A/WSN/1933(H1N1)) infected in MDCK cells at MOI of 2 assessed as decrease in viral load after 18 hrs by immunofluorescence analysis. It counts as functional, organism-based. Summed up:
(§3)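 MDCK or A549 cells, 0.32 x 10^6 per well, were held 24 h serum-free to 80% confluence and then infected at MOI 2. Compound (0.1–500 µM) or vehicle was added right after virus adsorption. At 18 h, viral NP was read by immunofluorescence and corrected for cell number by DAPI. Runs were in triplicate, repeated at least twice, and IC50 came from a dose-response fit.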

Data set [7] is described as follows: Selectivity index, ratio of CC50 for MDCK cells to IC50 for Influenza A virus (A/WSN/1933(H1N1)) infected in MDCK cells at MOI of 10^-3 after 48 hrs. Type of data set: toxicity, cell-based. To be noted: dog, read-out: Ratio CC50/IC50.
Data set [8] is described as follows: Safety index, ratio of compound CC50 to naproxen CC50 for MDCK cells by MTT assay. Type of data set: ADME, cell-based, Canis lupus familiaris. To be noted: dog.
Data set [9] deals with Influenza A virus. The data set can be described thus: Antiviral activity against Influenza A virus (A/Udorn/1972 (H3N2)) infected in human A549 cells assessed as decrease in viral load after 18 hrs by immunofluorescence analysis. It counts as functional, organism-based. Conditions: A549, 18 h. Put shortly: as §3
Data set [10] relates to Influenza A virus. Kind of data set: Potency index, ratio of naproxen IC50 to compound IC50 for Influenza A virus (A/WSN/1933(H1N1)) infected in MDCK cells at MOI of 2 after 18 hrs by immunofluorescence analysis. Type of data set: functional.
Data set [11] deals with Influenza A virus. Kind of data set: Antiviral activity against Influenza A virus (A/Udorn/1972 (H3N2)) infected in MDCK cells at MOI of 10^-3 assessed as decrease in viral load after 18 hrs by crystal violet staining-based plaque assay. It counts as functional, organism-based.
The nature of data set [12]: Selectivity index, ratio of CC50 for MDCK cells to IC50 for Influenza A virus (A/Udorn/1972 (H3N2)) infected in MDCK cells at MOI of 2 after 18 hrs. Type of data set: toxicity, cell-based. Conditions: dog, read-out: Ratio CC50/IC50.
Data set [13] deals with Influenza A virus. Kind of data set: Antiviral activity against Influenza A virus (A/Udorn/1972 (H3N2)) infected in MDCK cells at MOI of 0.2 assessed as decrease in viral load after 18 hrs by immunofluorescence analysis. It counts as functional, organism-based.
A short description of data set [14]: Selectivity index, ratio of CC50 for MDCK cells to IC50 for pandemic Influenza A virus (A/Netherlands/602/09(H1N1)) infected in MDCK cells at MOI of 10^-3 after 18 hrs. Type of data set: toxicity, cell-based. To be noted: dog, read-out: Ratio CC50/IC50.
For data set [15], the system named is A549. The data set can be described thus: Downregulation of COX2 level in human A549 cells infected with Influenza A virus at MOI of 2 at 100 uM after 18 hrs in presence of gamma-ATP by immunofluorescence analysis. To be noted: a549, 18 h. It counts as cell-based. Summed up: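 A549 cells were pretreated with compound for 30 min, then either infected with IAV at MOI 2 for 18 h or activated with 100 µM γ-ATP for 1 h with or without compound. Cells were fixed in 3% PFA and permeabilised with 0.1% triton. COX2 was immunostained overnight with a primary antibody and detected with an Alexa 647 secondary.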

In data set [16] the test system is Influenza A virus. The data set can be described thus: Antiviral activity against Influenza A virus (A/Puerto Rico/8/1934(H1N1)) infected in C57BL/6J mouse assessed as recovery of weight loss at 1 mg/mouse/day, ip qd treated up to day 2 starting at 5 to 10 mins post infection measured up to day 12 relative to control. It counts as functional. Summed up: (§4)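 Intranasal A/PR/8/34 challenge at 500 PFU in female C57BL/6J mice, 5–6 weeks old, under ketamine/xylazine. Dosing was i.p. once daily on days 0, 1 and 2, starting 5–10 min post-inoculation; 1 mg/mouse is 50 mg/kg and 8 mg/mouse is 400 mg/kg. There were 10 mice per group, with saline vehicle. Survival and body weight were scored daily, with 20% weight loss as the mortality endpoint.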

The test system of data set [17] is Influenza A virus. The data set can be described thus: Antiviral activity against Influenza A virus (A/Puerto Rico/8/1934(H1N1)) infected in ip dosed C57BL/6J mouse assessed as increase in mouse survival administered once daily treated up to day 2 starting at 5 to 10 mins post infection. Type of data set: functional, organism-based. Put shortly: as §4
Data set [18] relates to Influenza A virus. The data set can be described thus: Antiviral activity against Influenza A virus (A/Puerto Rico/8/1934(H1N1)) infected in C57BL/6J mouse assessed as survival at 1 to 8 mg/mouse/day, ip qd treated up to day 2 starting at 5 to 10 mins post infection measured at day 12 relative to control. Type of data set: functional. Put shortly:
as §4

Data set [19] deals with Influenza A virus. Kind of data set: Antiviral activity against Influenza A virus (A/Puerto Rico/8/1934(H1N1)) infected in C57BL/6J mouse assessed as increase in mouse survival at 8 mg/mouse/day, ip qd treated up to day 2 starting at 5 to 10 mins post infection measured at day 12. It counts as functional, organism-based. Put shortly:
as §4

Data set [20] has as its system Influenza A virus. Kind of data set: Antiviral activity against Influenza A virus (A/Puerto Rico/8/1934(H1N1)) infected in C57BL/6J mouse assessed as recovery of weight loss at 8 mg/mouse/day, ip qd treated up to day 2 starting at 5 to 10 mins post infection measured up to day 12 relative to control. Type of data set: functional. Summed up:
as §4

Data set [21] deals with Influenza A virus. The data set can be described thus: Antiviral activity against Influenza A virus (A/Puerto Rico/8/1934(H1N1)) infected in C57BL/6J mouse assessed as decrease in viral load in bronchoalveolar lavage at 1 mg/mouse/day, ip qd treated up to day 2 starting at 5 to 10 mins post infection relative to control. It counts as functional. Summed up: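 Female C57BL/6J mice, 5–6 weeks old, were anaesthetised with ketamine/xylazine (43/5 mg/kg) and inoculated intranasally with A/PR/8/34 at 500 PFU. Treatment was i.p. once daily on days 0, 1 and 2, starting 5–10 min after inoculation; 1 mg/mouse is 50 mg/kg and 8 mg/mouse is 400 mg/kg. BAL infectious titre was measured by plaque assay against saline-treated mice.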

pIC50, pKi: −log10 of the molar value. The source made the active and inactive calls. The calls are words filed in the database; no cut-off is given here.

In the case of `COc1ccc2cc(-c3c(C(=O)[O-])cccc3C(=O)[O-])ccc2c1.[Na+].[Na+]`, the pKi in [1] was 7.01; in data set [2], 4.52. The pIC50 in data set [3] is 7.52; in data set [5], 5.54; in data set [6] it was 4.72; in data set [9], 4.60; in data set [11], 5.70; in data set [13] it was 5.15. The inhibition entry in data set [4] was “Dose-dependent effect”. Besides, in data set [7], the selectivity ratio at 48 h lay in the range of 4480 to 5200. For the same compound, the selectivity ratio in data set [8] came out at 10. Also, the “Ratio IC50” value in data set [10] was found to be 5. In addition, the selectivity ratio at 18 h in data set [12] amounted to 650; in data set [14], 7220. Moreover, the Activity entry was “Non-Toxic” in data set [15], “>=95%” in data set [16], “Dose-dependent effect” in data set [17] and 5% in data set [20]. Further, the Survival in data set [18] stood at 70%. For the same compound, in data set [19], the outcome was Active. Further, in data set [21], the “fold change (FC)” value turned out to be 6.

The values are drawn from ChEMBL document CHEMBL4196106, “From Naproxen Repurposing to Naproxen Analogues and Their Antiviral Activity against Influenza A Virus” (J Med Chem, 2018).
